Test results reported in ChEMBL document CHEMBL1155337, “N-substituted bis-C-alkyloxadiazolones as dual effectors: efficient intermediates to amidoximes or amidines and prodrug candidates of potent antimalarials” (Bioorg Med Chem Lett, 2009).
Activity calls are given as the source filed them. The rule behind the calls is not given here.

Key:
[1] = system: Plasmodium vinckei petteri; assay: Antimalarial activity against Plasmodium vinckei petteri 279BY infected in Swiss mice (Mus musculus) assessed as reduction in parasitaemia level at 5 mg/kg, intraperitoneally relative to control; assay type: functional; design: scale not given: the % may be the effect or the level left; settings: route intraperitoneal
Method in brief: (§1)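 Female Swiss mice were infected with P. vinckei petteri 279BY on day 0. Compound was given intraperitoneally or orally once daily for four consecutive days (days 1–4 post infection). Three doses were tested per compound, with 3 mice per dose. Parasitemia was monitored against untreated control, and cleared animals were followed 28 days for recrudescence. ED50 was derived from the dose series.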

[2] = system: Plasmodium vinckei petteri; assay: Antimalarial activity against Plasmodium vinckei petteri 279BY infected in Swiss mice (Mus musculus) assessed as reduction in parasitaemia level at 180 mg, perorally relative to control; assay type: functional; design: scale not given: the % may be the effect or the level left; method in brief: as §1
Plasmodium falciparum = assay: Antimalarial activity against chloroquine-sensitive Plasmodium falciparum Nigerian; assay type: functional, organism-based
Method in brief: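 In vitro IC50 values are means of at least two independent experiments, each run in duplicate.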

[3] = system: Plasmodium vinckei petteri; assay: Antimalarial activity against Plasmodium vinckei petteri 279BY infected in Swiss mice (Mus musculus) assessed as reduction in parasitaemia level at 10 mg/kg, intraperitoneal measured after 4 days; assay type: functional; settings: ip, 96 h; method in brief: as §1
[4] = system: Plasmodium vinckei petteri; assay: Antimalarial activity against Plasmodium vinckei petteri 279BY infected peroral daily dosed Swiss mice (Mus musculus) assessed as reduction in parasitaemia level measured after 4 days; assay type: functional; settings: po, 96 h; method in brief: as §1
[5] = system: Plasmodium vinckei petteri; assay: Antimalarial activity against Plasmodium vinckei petteri 279BY infected in Swiss mice (Mus musculus) at 10 mg/kg, intraperitoneal after 4 days; assay type: functional, organism-based; design: dose 10 mg/kg; method in brief: as §1
[6] = system: Plasmodium vinckei petteri; assay: Antimalarial activity against Plasmodium vinckei petteri 279BY infected intraperitoneally daily dosed Swiss mice (Mus musculus) assessed as reduction in parasitaemia after 28 days; assay type: functional; settings: ip, 672 h; method in brief: as §1
Mus musculus [7] = assay: Toxicity in Plasmodium vinckei petteri 279BY infected Swiss mice (Mus musculus) at >10 mg/kg, intraperitoneally; assay type: organism-based; settings: in vivo, ip
[8] = system: Plasmodium vinckei petteri; assay: Antimalarial activity against Plasmodium vinckei petteri 279BY infected in Swiss mice (Mus musculus) assessed as reduction in parasitaemia level at 90 mg/kg, perorally relative to control; assay type: functional; design: scale not given: the % may be the effect or the level left; settings: route oral; method in brief: as §1
Mus musculus [9] = assay: Toxicity in Plasmodium vinckei petteri 279BY infected Swiss mice (Mus musculus) at 5 mg/kg, intraperitoneally; assay type: organism-based; design: dose 5 mg/kg, route intraperitoneal; settings: in vivo, ip

IC50 (Plasmodium falciparum) [nM]	Structure (SMILES)	ED50 [3] [mg/kg]	ED50 [4] [mg/kg]	other results
6200	CCN/C(CCCCCCCCCCCC/C(=N/O)NCC)=N\O	3.1	> 180	Activity [1]: 76%; Activity [2]: 20%
	Cl.Cl.N=C(N)CCCCCCCCCCCCC(=N)N	> 10	> 100	Activity [5]: inactive
4950	O=c1onc(CCCCCCCCCCCCc2noc(=O)n2Cc2ccccc2)n1Cc1ccccc1	> 20	> 90	
	Cc1c(CCO)sc[n+]1CCCCCCCCCCCC[n+]1csc(CCO)c1C.[Br-].[Br-] [ALBITIAZOLIUM BROMIDE]	0.2	13	
9.4	CCNC(=N)CCCCCCCCCCCCC(=N)NCC.Cl.Cl	6.3	> 180	ED50 [6]: 6.3 mg/kg
1040	O/N=C(/CCCCCCCCCCCC/C(=N/O)NCc1ccccc1)NCc1ccccc1	> 20	> 90	
4.6	Cl.Cl.N=C(CCCCCCCCCCCCC(=N)NCc1ccccc1)NCc1ccccc1	> 20	> 90	Activity [5]: inactive
9.2	COCCNC(=N)CCCCCCCCCCCCC(=N)NCCOC.Cl.Cl	8	> 90	ED50 [6]: 8 mg/kg
14.4	CNC(=N)CCCCCCCCCCCCC(=N)NC.Cl.Cl		> 180	Activity (Mus musculus [7]): Toxic; Activity [5]: inactive
10000	CCn1c(CCCCCCCCCCCCc2noc(=O)n2CC)noc1=O	> 10	> 20	
	Cn1c(CCCCCCCCCCCCc2noc(=O)n2C)noc1=O	> 20	> 45	
6450	COCCn1c(CCCCCCCCCCCCc2noc(=O)n2CCOC)noc1=O	> 20	90	Activity [8]: 50%
	O=c1[nH]c(CCCCCCCCCCCCc2noc(=O)[nH]2)no1	> 20	100	
10100	CN/C(CCCCCCCCCCCC/C(=N/O)NC)=N\O		> 180	Activity [1]: 44%; Activity (Mus musculus [9]): Toxic
2950	COCCN/C(CCCCCCCCCCCC/C(=N/O)NCCOC)=N\O		> 180	Activity [1]: 33%; Activity [2]: 16%; Activity (Mus musculus [9]): Toxic
	N/C(CCCCCCCCCCCC/C(N)=N/O)=N\O		120	
